# Test results: ChEMBL document CHEMBL1123761, “Inhibition of the mammalian beta-lactamase renal dipeptidase (dehydropeptidase-I) by (Z)-2-(acylamino)-3-substituted-propenoic acids” (J Med Chem, 1987)
# Non-standard residues stand in square brackets, D forms with d. Residues, ends and D or L forms follow the SMILES beside them. *: point of attachment. Isovaleryl = CC(C)CC(=O)*; Dhb = C/C=C(\N)C(=O)O; Butyryl = CCCC(=O)*
# Biological target: T1, Dipeptidase 1 (Sus scrofa, UniProt P22412)
# T1 sequence (P22412 whole entry): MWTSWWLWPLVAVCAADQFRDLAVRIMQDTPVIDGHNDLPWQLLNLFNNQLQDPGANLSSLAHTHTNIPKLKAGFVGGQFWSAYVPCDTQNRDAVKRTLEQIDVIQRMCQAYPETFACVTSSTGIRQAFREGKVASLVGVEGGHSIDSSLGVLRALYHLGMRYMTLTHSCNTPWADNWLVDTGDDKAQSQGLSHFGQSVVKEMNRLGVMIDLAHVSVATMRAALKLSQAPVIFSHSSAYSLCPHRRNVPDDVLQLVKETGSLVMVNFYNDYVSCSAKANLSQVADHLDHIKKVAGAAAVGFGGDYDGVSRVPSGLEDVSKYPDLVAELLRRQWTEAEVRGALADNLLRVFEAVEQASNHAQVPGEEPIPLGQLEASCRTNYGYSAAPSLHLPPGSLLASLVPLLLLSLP
# Test: Inhibitory activity against beta-lactamase renal dipeptidase
row,Ki,Compound
1,25 µM,C/C=C(\NC(=O)c1ccccc1Cl)C(=O)O

# Biological target: T2, Dipeptidase 1 (Sus scrofa) (UniProt P22412)
# T2 sequence (whole entry): T1 sequence (P22412 whole entry)
# Test: Inhibitory activity against beta-lactamase renal dipeptidase at a concentration of 100 uM
# Procedure, shortened: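 Inhibitor was incubated with solubilized renal dipeptidase (50–75% ammonium sulfate fraction, 5 µg) in 50 mM MOPS pH 7.1 for 5 min at 37 °C. Glycyldehydrophenylalanine was then added to 50 µM. Rate was followed as the absorbance decrease at 275 nm over 10 min and compared with the uninhibited rate.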
row,Compound,inhibition
1,C/C=C(\NC(=O)CCCCCCCCCCCCC)C(=O)O,45%
2,C/C=C(\NC(=O)COc1ccccc1)C(=O)O,3%
3,CC(C)=C(NC(=O)c1ccccc1)C(=O)O,4%
4,C/C=C(\NC(=O)C12CC3CC(CC(C3)C1)C2)C(=O)O,3%
5,C/C=C(\NC(=O)CCC1CCCC1)C(=O)O,56%
6,C/C=C(\NC(=O)CCC1CCCO1)C(=O)O (centres undefined),51%
7,C=C(NC(=O)c1ccccc1)C(=O)O,9%
8,C/C=C(\NC(=O)c1ccc(Cl)cc1)C(=O)O,7%
9,C/C=C(\NC(=O)CCC1CCCCC1)C(=O)O,54%
10,CO/C=C(\NC(=O)c1ccccc1)C(=O)O,23%
11,C/C=C(\NC(=O)c1ccc2ccccc2c1)C(=O)O,3%
12,C/C=C(\NC(=O)CCCCCCCCCCCCCCCCC)C(=O)O,12%
13,C/C=C(\NC(=O)Cc1ccccc1)C(=O)O,21%
14,C/C=C(\NC(=O)CC12CC3CC(CC(C3)C1)C2)C(=O)O,33%
15,C/C=C(\NC(=O)C1C(C)(C)C1(C)C)C(=O)O,10%
16,C/C=C(\NC(=O)CCl)C(=O)O,52%
17,C/C=C(\NC(=O)CC1=CCCCC1)C(=O)O,50%
18,O=C(O)/C(=C/Cl)NC(=O)c1ccccc1,36%
19,C/C=C(\NC(=O)CCc1ccccc1)C(=O)O,30%
20,C/C=C(\NC(=O)CC1CC2CCC1C2)C(=O)O (centres undefined),54%
21,C/C=C(\NC(=O)/C=C/c1ccccc1)C(=O)O,0%
22,O=C(CO)N/C(=C\c1ccccc1)C(=O)O,4%
23,C/C=C(\NC(=O)c1c(Cl)cccc1Cl)C(=O)O,0%
24,C/C=C(\NC(=O)CCCCCCCCC)C(=O)O,58%
25,CC(C)=C(NC(=O)C1CC1(C)C)C(=O)O (centres undefined),57%

# Second part, the compound after the results:
row,inhibition,Compound
1,57%,C=CCCC(=O)N/C(=C\C)C(=O)O
2,43%,C/C=C(\NC(=O)CC)C(=O)O
3,44%,C/C=C(\NC(=O)C1C(C(C)(C)C)C1(C)C)C(=O)O (centres undefined)
4,0%,C/C=C(\NC(=O)C(C)(C)C)C(=O)O
5,31%,C/C=C(\NC(=O)C(C)C)C(=O)O
6,49%,C/C=C(\NC(=O)CCCCCC)C(=O)O
7,16%,C/C=C(\NC(=O)C1(C)CC1)C(=O)O
8,54%,C/C=C(\NC(=O)CCCCC)C(=O)O
9,11%,C/C=C(\NC(=O)C1(C)CCCCC1)C(=O)O
10,2.5%,C/C=C(\NC(=O)c1ccc(C)cc1)C(=O)O
11,13%,C/C=C(\NC(=O)C(CCC)CCC)C(=O)O
12,12%,C/C=C(\NC(C)=O)C(=O)O
13,57%,C/C=C(\NC(=O)c1ccco1)C(=O)O
14,15%,C/C=C(\NC(=O)C1C(C=C(C)C)C1(C)C)C(=O)O (centres undefined)
15,0%,C/C=C(\NC(=O)/C=C/C=C/C)C(=O)O
16,6%,C/C=C(\NC(=O)CN)C(=O)O (H-Gly-[Dhb]-OH)
17,33%,C/C=C(\NC(=O)C(CC)CCCC)C(=O)O (centres undefined)
18,0%,C/C=C(\NC(=O)c1ccc(OC)cc1)C(=O)O
19,57%,C/C=C(\NC(=O)CCCCC(C)C)C(=O)O
20,5%,C/C=C(\NC(=O)CNC(=O)CC(C)C)C(=O)O (Isovaleryl-Gly-[Dhb]-OH)
21,5%,C/C=C(\NC(=O)CNC(=O)CCC)C(=O)O (Butyryl-Gly-[Dhb]-OH)
22,46%,C/C=C(\NC(=O)CCCC(=O)N(C)C)C(=O)O
23,6%,C[C@H](N)C(=O)N/C(=C\Cl)C(=O)O
